CFTR F508del cor: CFTR F508del correction in bronchial cells; 350,000 tested, 0.36% active; activity (quench increase), % at 7.58 µM; CFBE cells, YFP halide quenching; stimulated with forskolin plus potentiator P3; % fluorescence drop versus neutral controls;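 active = mean added fluorescence quench of at least 8% versus neutral control, with both replicates also reaching 8%; inconclusive = only one of the mean or replicate conditions met; inactive = mean below 8% and not both replicates reaching 8%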;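 note: cells transiently co-express mutant CFTR-F508del with the halide-sensitive YFP; corrector assay measuring rescue of mutant channel to the surface after 24 h compound exposure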
miR122 inh: miR-122 inhibition in Huh7 cells; 340,000 tested, 0.3% active; Huh7 miR-122 Renilla luciferase sensor, 48 h; neutral wells = 0, positive control = 100; AID 602342; activation (reporter increase), % at 12.5 µM;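 active = mean replicate activation score at least 90 and every replicate individually at or above 90; inconclusive = only one of the two criteria met; inactive = neither criterion met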;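 note: higher luciferase means less miR-122 activity so hits act as miR-122 inhibitors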
E-sel inducer: induces E-selectin expression in human endothelial cells | HUVEC E-selectin immunofluorescence imaging; normalized: neutral wells 0, TNF-alpha wells 100 | activation, % at 7.58 µM | 260,000 tested, 0.37% active | AID 686992;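 active = mean E-selectin-positive cell signal at least 10% of the positive control, reached in at least 60% of replicates, without over 20% cell loss; inconclusive = no rule given, readout overlaps actives, possibly toxicity-flagged; inactive = the rest, including those meeting only one limit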
Target sequence (P16581 whole entry, looked up): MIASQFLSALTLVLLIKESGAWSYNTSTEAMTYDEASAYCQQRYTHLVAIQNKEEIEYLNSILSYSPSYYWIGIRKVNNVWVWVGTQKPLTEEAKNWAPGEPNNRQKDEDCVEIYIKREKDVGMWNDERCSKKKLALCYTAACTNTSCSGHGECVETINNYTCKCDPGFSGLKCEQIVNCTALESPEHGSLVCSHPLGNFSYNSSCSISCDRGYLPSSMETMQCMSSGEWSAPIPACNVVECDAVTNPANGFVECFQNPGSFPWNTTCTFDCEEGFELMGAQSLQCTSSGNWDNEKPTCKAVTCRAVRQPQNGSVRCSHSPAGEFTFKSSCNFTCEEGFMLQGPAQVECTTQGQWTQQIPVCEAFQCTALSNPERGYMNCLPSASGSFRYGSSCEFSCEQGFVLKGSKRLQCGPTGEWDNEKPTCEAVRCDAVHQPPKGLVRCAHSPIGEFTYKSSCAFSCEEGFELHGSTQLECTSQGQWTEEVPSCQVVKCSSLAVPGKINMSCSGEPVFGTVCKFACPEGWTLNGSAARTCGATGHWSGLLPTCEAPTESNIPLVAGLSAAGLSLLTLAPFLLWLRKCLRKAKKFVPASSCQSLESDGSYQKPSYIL
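material = human umbilical vein endothelial cells (HUVEC), E-selectin induction | quantity = 3,000 cells/well | medium = EGM-2 growth medium on 0.1% gelatin-coated wells | technique = immunofluorescence imaging | read-out basis = % PE-positive cells | control set = TNF-alpha positive control, DMSO neutral control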
GSIS activator: primary screen for activators of insulin secretion dependent on glucose, INS-1E cells, GLuc reporter luminescence; INS-1E GLuc reporter insulin secretion, 2-3 h; activation, % at 16.6 µM; 370,000 tested, 0.61% active; AID 743287;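 active = lowest replicate activation of at least 40%, so every replicate reaches that level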;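 note: 0% = median of neutral control wells and 100% = median of IBMX positive control wells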
ERAP1 HTS inh: ERAP1 (human) enzyme inhibition; inhibition, % at 10.7 µM; Q9NZ08; 340,000 tested, 0.15% active; recombinant ERAP1, Leu-AMC fluorescence, 60 min;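 active = mean replicate inhibition of at least 30%, or all replicates individually reaching that 30% level; inactive = mean below 30% and not every replicate reaching it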;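 note: 0% = neutral control wells and 100% = L-leucinethiol positive control wells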
DENV2 CPE rescue: protects cells from dengue virus 2 cytopathic effect | 350,000 tested, 1.7% active | DENV2-infected cells, cytopathic effect rescue, plate reader | CPE inhibition, % at 9.99 µM | AID 651640; in the data active = CPE inhibition above about 20%, passing the limit was not always enough; inconclusive = no clear call, values can overlap the other calls; tested in BHK-21 cells;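 note: 0% = median of neutral control wells and 100% = median of positive control wells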
Starred values were filed as active, the others as inactive; u = inconclusive; x = no result shown; [ ] = dose if it differs, or a comment. A selection: hits, their analogues and other compounds. The true share with any hit is near 2.6%.

SMILES	CFTR F508del cor	miR122 inh	E-sel inducer	GSIS activator	ERAP1 HTS inh	DENV2 CPE rescue
O=C(c1ccccc1)N1[C@@H](CO)[C@@H](c2ccccc2)C12CN(Cc1nccs1)C2	-0.5	x	0.1	2.4	-2.4	25.3*
C[C@H](CO)N1C[C@H](C)[C@H](CN(C)CC2CCCCC2)Oc2c(NC(=O)C3CCCCC3)cccc2C1=O	0.3	84.1[16.7 µM]	-0.1	-3.8	-0.6	-6.0
Nc1ccc2ccccc2c1C(=O)c1ccccc1	-0.3	2.2	0.1	x	-5.4	57.0*
COCC(=O)N1CC2(C1)CN(C(=O)NC1CCCC1)[C@@H](CO)c1c2c2ccc(OC)cc2n1C	-5.4	x	0.2	6.7	-1.0	u
O=C(NCc1ccccc1F)[C@H]1N[C@H]2c3ccc(-c4ccccc4F)c(=O)n3C[C@H]2[C@@H]1CO	-3.4	29.3[16.7 µM]	-0.1	-2.0	-3.8	82.3*
O=C(Nc1cc(C(F)(F)F)ccc1N1CCOCC1)C1CCCO1 (stereo not drawn)	1.4	-3.3	x	12.1	-4.9	5.8
Cc1c(Cl)cccc1NC(=O)CSc1nnc(C)n1CC1CCCO1 (stereo not drawn)	0.1	-2.2	0.0	-1.4	-5.3	u
C=C1C[C@H](O[C@@H]2O[C@H](CO)[C@@H](O)[C@H](O)[C@H]2O)[C@@H]2[C@H](OC(=O)[C@H]2C)[C@H]2[C@H](C)[C@H](O)C[C@@H]12	-1.5	x	-0.2	8.1	x	55.5*
CCCN(C)C[C@@H]1Oc2ncc(-c3ccccc3)cc2C(=O)N([C@H](C)CO)C[C@@H]1C	0.1	-6.4[16.7 µM]	89.8*	-15.7	-0.3	-6.5
Cc1noc(C)c1NC(=O)Nc1cccc2c1O[C@@H](CN(C)Cc1ccc(C(=O)O)cc1)[C@H](C)CN([C@@H](C)CO)C2=O	1.0	-16.8[16.7 µM]	x	-5.3	-1.1	8.3
COc1cc(C2NC(=O)NC(C)=C2C(=O)OC2CCCC(C)C2)cc(Br)c1O (stereo not drawn)	1.2	-4.6	0.1	x	1.1	45.8*
CN1C(=O)c2cc(NC(=O)c3cscn3)ccc2OC[C@@H]2O[C@@H](CC(=O)NCC3CC3)CC[C@@H]21	1.5	0.0[16.7 µM]	0.0	-2.0	x	-3.5
COc1ccccc1CN(C)C(=O)c1cccc(S(=O)(=O)N2CCCc3ccccc32)c1	-3.3	u	x	x	5.7	80.7*
O=[N+]([O-])c1nn(-c2ccccc2)n(O)c1=NCc1ccc2c(c1)OCO2	x	-4.3	x	x	x	x
Cc1noc(C)c1NC(=O)N(C)C[C@H]1OCCCC[C@H](C)Oc2ccc(NC(=O)NC3CCCCC3)cc2C(=O)N([C@@H](C)CO)C[C@@H]1C	-2.9	5.6[16.7 µM]	x	-5.5	-6.0	27.7*
CN1C(=O)c2cc(NC(=O)c3ccccc3)ccc2OC[C@H]2O[C@H](CC(=O)NCC3CC3)CC[C@@H]21	-2.8	-6.9[16.7 µM]	0.1	-2.5	3.3	5.0
CC(=O)Nc1cccc(-n2c(=O)n(Cc3ccccc3)c(=O)c3[nH]cnc32)c1	0.0	-4.7	0.1	42.9*	-0.8	-4.6
C[C@H](CO)N1C[C@H](C)[C@@H](CN(C)Cc2ccc(F)cc2)Oc2ncc(-c3ccncc3)cc2C1=O	-1.6	20.1[16.7 µM]	0.1	6.9	-1.5	7.2
Cc1ccc(C)c(NC(=O)CN(C)C(=O)c2ccc(-n3cncn3)c([N+](=O)[O-])c2)c1	0.3	x	2.3	11.2	0.0	2.2
C[C@H]1CCCCO[C@@H](CN(C)C(=O)Nc2ccc(C(F)(F)F)cc2)[C@@H](C)CN([C@@H](C)CO)C(=O)c2cc(NS(=O)(=O)c3ccc(F)cc3)ccc2O1	-0.5	-0.1[16.7 µM]	x	11.7	-2.0	76.2*
COc1ccc(CCN2CC(C(=O)N(C)CCn3nc(C)cc3C)CCC2=O)cc1 (stereo not drawn)	-4.8	7.2	x	17.4	-2.7	0.3
CCN(CC)CCNC(=O)c1ccc(NC(=O)c2ccc(-n3cncn3)c([N+](=O)[O-])c2)cc1	-0.7	x	-0.1	x	99.6*	4.4
C[C@@H]1CCCCO[C@@H](CN(C)C(=O)CCC(F)(F)F)[C@@H](C)CN([C@@H](C)CO)C(=O)c2cc(NC(=O)c3ccccc3)ccc2O1	2.8	11.0[16.7 µM]	0.2	-0.3	-6.9	156.7*
Cc1ccc(S(=O)(=O)Nc2ccc3c(c2)C(=O)N([C@H](C)CO)C[C@H](C)[C@@H](CN(C)S(C)(=O)=O)OCCCC[C@H](C)O3)cc1	2.3	-0.8[16.7 µM]	-0.1	7.2	1.5	57.5*
O=C1C(Oc2ccccc2)C(c2ccc3c(c2)OCO3)N1CCc1ccc(F)cc1 (stereo not drawn)	-0.3	238.2*	x	-2.4	-1.7	4.8
SMILES	CFTR F508del cor	miR122 inh	E-sel inducer	GSIS activator	ERAP1 HTS inh	DENV2 CPE rescue
COc1cc2cnc(Cl)nc2cc1OC	x	-10.2	0.0	61.1*	x	x
COc1cc2sc3ccc(C#CC4(O)CCCCC4)cc3c(=O)c2cc1OC	4.0	x	-0.2	5.0	-2.7	10.6
OC[C@@H]1[C@@H](c2ccccc2)C2(CN(Cc3ccccc3F)C2)N1Cc1ccccc1F	10.4*	x	-0.2	-12.0	2.4	-11.1
C[C@@H](NC(=O)[C@@H]1N[C@@H]2c3ccc(-c4cccnc4)c(=O)n3C[C@@H]2[C@H]1CO)c1ccccc1	x	x	-0.2	-5.5	0.7	1.7
CO[C@@H]1CN(C)C(=O)c2cc(NC(=O)CC(F)(F)F)ccc2OC[C@H](C)N(C(=O)C2CCOCC2)C[C@H]1C	-0.1	x	0.0	3.3	0.1	-4.5
COc1ccc(/C=N/n2c(C)nc3ccccc3c2=O)cc1	-1.8	-1.2	30.8*	-0.7	-2.7	5.4
CNC[C@H]1Oc2ccc(NC(=O)NC(C)C)cc2C(=O)N([C@@H](C)CO)C[C@@H]1C	-0.9	-4.1[16.7 µM]	-4.4	10.3	1.2	28.3*
CN1CCN(C(=O)C[C@@H]2C[C@H]3c4cc(NC(=O)NC5CCCC5)ccc4O[C@H]3[C@@H](CO)O2)CC1	2.9	4.4[16.7 µM]	0.1	8.4	-0.1	3.9
O=C(Cc1ccccn1)NCC[C@@H]1CC[C@@H](NS(=O)(=O)c2ccc(F)cc2)[C@H](CO)O1	0.8	x	-1.6	-10.1	-1.0	-6.3
CC(C)(C)CN1C(=O)C(=O)NC[C@@H]1CCCCN	-1.3	x	0.5	6.5	x	136.0*
COc1ccc(-c2cc3cc(OC)c(OC)cc3cn2)cc1OC	6.8	x	x	6.6	x	-4.4
C[C@H]1CN([C@@H](C)CO)C(=O)c2cccc(NC(=O)c3ccncc3)c2O[C@@H]1CN(C)Cc1ccc(C(=O)Nc2ccccc2N)cc1	0.9	11.7[16.7 µM]	57.5*	-1.4	-1.1	-4.2
Cc1noc(C)c1S(=O)(=O)N(C)C[C@H]1OCCCC[C@H](C)Oc2ccc(NC(=O)NC(C)C)cc2C(=O)N([C@H](C)CO)C[C@H]1C	-0.5	2.5[16.7 µM]	x	11.6	2.8	-4.4

Screening results as filed in PubChem BioAssay.
